Measured values: ChEMBL document CHEMBL2417474, “Synthesis, antiproliferative and anti-inflammatory activities of some novel 6-aryl-2-(p-(methanesulfonyl)phenyl)-4,5-dihydropyridazi-3(2H)-ones” (Eur J Med Chem, 2013)

Experiments:
Type in all cases: functional
SF-295 = assay: Growth inhibition of human SF295 cells after 48 hrs by sulforhodamine B assay; conditions: SF-295, 48 h
In short: (§1)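 NCI 60-cell-line panel. Cells were grown in medium with 5% fetal calf serum and 2 mM L-glutamine, then preincubated 24 h in plates. Compounds were added from DMSO at five 10-fold concentrations from 100 to 0.01 µM and left on cells continuously for 48 h. Cell growth was read by sulforhodamine B protein stain. GI50 is the concentration that halves net protein increase relative to control cells.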

TK-10 = assay: Growth inhibition of human TK10 cells after 48 hrs by sulforhodamine B assay; conditions: TK-10, 48 h
In short: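 NCI 60-line panel. Cells were grown in medium with 5% fetal calf serum and 2 mM L-glutamine and preincubated 24 h in plates. Compound in DMSO was added at 10^-4 to 10^-8 M (five 10-fold levels), with continuous exposure for 48 h. Growth was read by SRB protein staining. GI50 is the concentration giving 50% reduction in net protein increase versus control cells.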

HCT-15 = assay: Growth inhibition of human HCT15 cells assessed as cell growth at 10 uM after 48 hrs by sulforhodamine B assay; conditions: HCT-15, 48 h, read-out: Activity
[1] = Growth inhibition of human EKVX cells assessed as cell growth at 10 uM after 48 hrs by sulforhodamine B assay; conditions: read-out: Activity
UACC-257 = assay: Growth inhibition of human UACC257 cells assessed as cell growth at 10 uM after 48 hrs by sulforhodamine B assay; conditions: UACC-257, 48 h, read-out: Activity
In short: (§2)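 Single-dose NCI screen. Tumor lines were cultured in medium with 5% fetal calf serum and 2 mM L-glutamine, preincubated 24 h, then given compound in DMSO. After 48 h continuous exposure, cell growth was estimated by sulforhodamine B protein assay.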

HOP-92 = assay: Growth inhibition of human HOP92 cells after 48 hrs by sulforhodamine B assay; conditions: HOP-92, 48 h
In short: (§3)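 NCI 60-cell-line panel grown in RPMI-type medium with 5% fetal calf serum and 2 mM L-glutamine. Cells preincubated 24 h, then exposed continuously for 48 h to compound in DMSO at 10^-4 to 10^-8 M (five 10-fold levels). Growth read by SRB protein stain. GI50 is the concentration giving a 50% reduction in net protein increase relative to control cells.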

NCI-H226 = assay: Growth inhibition of human NCI-H226 cells assessed as cell growth at 10 uM after 48 hrs by sulforhodamine B assay; conditions: NCI-H226, 48 h, read-out: Activity
UO-31 = assay: Growth inhibition of human UO31 cells assessed as cell growth at 10 uM after 48 hrs by sulforhodamine B assay; conditions: UO-31, 48 h, read-out: Activity; in short: as §2
SF-539 [2] = assay: Growth inhibition of human SF539 cells after 48 hrs by sulforhodamine B assay; conditions: SF-539, 48 h; in short: as §1
OVCAR-8 = assay: Growth inhibition of human OVCAR8 cells assessed as cell growth at 10 uM after 48 hrs by sulforhodamine B assay; conditions: OVCAR-8, 48 h, read-out: Activity
A549 = assay: Growth inhibition of human A549/ATCC cells after 48 hrs by sulforhodamine B assay; conditions: A549, 48 h; in short: as §3
COLO 205 = assay: Growth inhibition of human COLO205 cells after 48 hrs by sulforhodamine B assay; conditions: COLO 205, 48 h; in short: as §3
[3] = Growth inhibition of human EKVX cells after 48 hrs by sulforhodamine B assay; in short: as §3
CAKI-1 [4] = assay: Growth inhibition of human CAKI-1 cells after 48 hrs by sulforhodamine B assay; conditions: CAKI-1, 48 h; in short: as §3
HL-60(TB) [5] = assay: Growth inhibition of human HL-60(TB) cells after 48 hrs by sulforhodamine B assay; conditions: HL-60, 48 h
In short: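 Part of the NCI 60-cell-line panel. Cells were grown in 1640 medium with 5% fetal calf serum and 2 mM L-glutamine, then preincubated 24 h before compound was added. Compounds in DMSO were tested at five concentrations (100, 10, 1, 0.1, 0.01 µM) with 48 h continuous exposure. Read-out was SRB protein staining; GI50 is the concentration halving the net protein increase versus control.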

SF-539 [6] = assay: Growth inhibition of human SF539 cells assessed as cell growth at 10 uM after 48 hrs by sulforhodamine B assay; conditions: SF-539, 48 h, read-out: Activity
SW-620 = assay: Growth inhibition of human SW620 cells assessed as cell growth at 10 uM after 48 hrs by sulforhodamine B assay; conditions: SW-620, 48 h, read-out: Activity; in short: as §2
[7] = Growth inhibition of human NCI-ADR-RES cells assessed as cell growth at 10 uM after 48 hrs by sulforhodamine B assay; conditions: read-out: Activity
OVCAR-3 = assay: Growth inhibition of human OVCAR3 cells after 48 hrs by sulforhodamine B assay; conditions: OVCAR-3, 48 h; in short: as §1
M14 = assay: Growth inhibition of human M14 cells after 48 hrs by sulforhodamine B assay; conditions: M14, 48 h; in short: as §3
HL-60(TB) [8] = assay: Growth inhibition of human HL-60(TB) cells assessed as cell growth at 10 uM after 48 hrs by sulforhodamine B assay; conditions: HL-60, 48 h, read-out: Activity
CAKI-1 [9] = assay: Growth inhibition of human CAKI-1 cells assessed as cell growth at 10 uM after 48 hrs by sulforhodamine B assay; conditions: CAKI-1, 48 h, read-out: Activity
OVCAR-5 = assay: Growth inhibition of human OVCAR5 cells assessed as cell growth at 10 uM after 48 hrs by sulforhodamine B assay; conditions: OVCAR-5, 48 h, read-out: Activity
RPMI-8226 = assay: Growth inhibition of human RPMI8226 cells after 48 hrs by sulforhodamine B assay; conditions: RPMI-8226, 48 h; in short: as §1
NCI-H460 = assay: Growth inhibition of human NCI-H460 cells after 48 hrs by sulforhodamine B assay; conditions: NCI-H460, 48 h; in short: as §1
A498 = assay: Growth inhibition of human A498 cells after 48 hrs by sulforhodamine B assay; conditions: A498, 48 h; in short: as §3
SNB-75 = assay: Growth inhibition of human SNB75 cells after 48 hrs by sulforhodamine B assay; conditions: SNB-75, 48 h; in short: as §1
SF-268 = assay: Growth inhibition of human SF268 cells after 48 hrs by sulforhodamine B assay; conditions: SF-268, 48 h; in short: as §1
[10] = read-out: LC50 (the source's name)

Cc1cc(O)ccc1C1=NN(c2ccc(S(C)(=O)=O)cc2)C(=O)CC1
GI50 (SF-295): 2.87 µM
LC50 (concentration killing 50% of cells present at start) (SF-295): > 100 µM
TGI (SF-295): 12.4 µM
GI50 (TK-10): 80.5 µM
TGI (TK-10): > 100 µM
CC50 (TK-10; [10]): > 100 µM
growth at 10 µM (HCT-15): 44.9%
growth at 10 µM [1]: 72.2%
growth at 10 µM (UACC-257): 93%
GI50 (HOP-92): 6.49 µM
TGI (HOP-92): > 100 µM
CC50 (HOP-92; [10]): > 100 µM
growth at 10 µM (NCI-H226): 93.3%
growth at 10 µM (UO-31): 48.8%
GI50 (SF-539 [2]): 13.2 µM
TGI (SF-539 [2]): > 100 µM
CC50 (SF-539 [2]; [10]): > 100 µM
growth at 10 µM (OVCAR-8): 92.3%
GI50 (A549): 6.2 µM
TGI (A549): > 100 µM
CC50 (A549; [10]): > 100 µM
GI50 (COLO 205): 6.62 µM
TGI (COLO 205): 74.4 µM
CC50 (COLO 205; [10]): > 100 µM
GI50 [3]: 57.9 µM
TGI [3]: > 100 µM
CC50 [3, 10]: > 100 µM
LC50 (lethal concentration, 50% cell kill) (CAKI-1 [4]): > 100 µM
GI50 (HL-60(TB) [5]): 3.52 µM
TGI (HL-60(TB) [5]): 48.4 µM
CC50 (HL-60(TB) [5]; [10]): > 100 µM
growth at 10 µM (SF-539 [6]): 73.8%
growth at 10 µM (SW-620): 46.6%
growth at 10 µM [7]: 40.6%
GI50 (OVCAR-3): 3.41 µM
LC50 (lethal concentration, 50% net cell kill) (OVCAR-3): > 100 µM
TGI (OVCAR-3): 9.44 µM
GI50 (M14): 3.85 µM
TGI (M14): > 100 µM
CC50 (M14; [10]): > 100 µM
growth at 10 µM (HL-60(TB) [8]): 52.6%
growth at 10 µM (CAKI-1 [9]): 25.4%
growth at 10 µM (OVCAR-5): 98%
GI50 (RPMI-8226): 25.6 µM
TGI (RPMI-8226): > 100 µM
CC50 (RPMI-8226; [10]): > 100 µM
GI50 (NCI-H460): 3.87 µM
TGI (NCI-H460): > 100 µM
CC50 (NCI-H460; [10]): > 100 µM
GI50 (A498): 2.78 µM
TGI (A498): 45.4 µM
CC50 (A498; [10]): > 100 µM
GI50 (SNB-75): 5.53 µM
TGI (SNB-75): > 75.2 µM
CC50 (SNB-75; [10]): > 100 µM
GI50 (SF-268): 40 µM
TGI (SF-268): > 100 µM
CC50 (SF-268; [10]): > 100 µM
